Consider 97 molecules from ChEMBL document CHEMBL4513216, “Probing the Open Global Health Chemical Diversity Library for Multistage-Active Starting Points for Next-Generation Antimalarials” (ACS Infect Dis, 2020).

A short description of the data set: Toxicity liver stage against HepG2, at 10uM. In kind it is cell-based. More on the design: test concentration 10 uM, cell line HepG2-A16-CD81EGFP. The note with it: human, HepG2-A16-CD81EGFP cells; read-out: INHIBITION
Summed up: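 Uninfected HepG2-A16-CD81EGFP cells, 3 × 10^3 per well, 1536-well, plated on prespotted compound at 10 μM final, parasite-free screening media added to match infected plates; puromycin 10 μM positive, DMSO 0.5% negative; run in parallel with 48 h PbLuc assay at 37 °C, 5% CO2; viability by CellTiter-Glo luminescence, normalized to controls.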

Each structure is given as a SMILES string.

Regarding `COc1ccc(CN2CCOC[C@H](OCC(=O)N(C)C)C2)cc1`, the cytotoxicity at 10 µM turned out to be 0.552%. Regarding `CCn1cc2c(n1)CN(S(=O)(=O)Cc1ccccc1)CC2COC` (configuration not stated), the cytotoxicity at 10 µM was 10.6%. On to `c1cc(-c2nnc([C@H]3CCNC3)o2)ccn1`, for which the cytotoxicity at 10 µM turned out to be 4.82%.

For the molecule `CC(C)CC(CNC(=O)NCc1cc[nH]n1)N1CCOCC1` (configuration not stated), the cytotoxicity at 10 µM is -12.6%. Regarding `Cc1nc[nH]c1CN1CCC2(CC1)CC(Nc1ncccn1)CO2` (configuration not stated), the cytotoxicity at 10 µM is 12.2%.

On to `CN1CCC2(CCN(S(=O)(=O)c3ccc(-c4cnco4)s3)CC2)C1`, for which the cytotoxicity at 10 µM was -0.0395%. Take `CC(C)(C)c1nccc(N2CCC(OCCN3CCCCC3)C2)n1` (configuration not stated): the cytotoxicity at 10 µM was -53.7%. As for `COc1ncccc1C(=O)N1CCCC1c1nc(-c2ccccc2)n[nH]1` (configuration not stated), the cytotoxicity at 10 µM was -8.76%. With `Cc1ccccc1CCCN(Cc1ccccn1)S(C)(=O)=O` the figure was 9.53%.

For the molecule `CCN(CC)CCN(CC(C)C)c1cc(C(F)(F)F)nc2ncnn12`, the cytotoxicity at 10 µM was -5.39%. The same measure for `CC(=O)N1CCc2c(nc(N(C)C)nc2NCCCn2ccnc2)C1`: -7.28%; for `Cc1ccc(O)c(CN2CCc3nc(-c4cccnc4)nc(O)c3C2)c1`: 5.19%; for `COc1ccc(C2CCCN2c2cnccn2)c(OC)c1` (configuration not stated): 3.72%. Consider `Cc1cccc(CC(=O)NS(=O)(=O)c2ccc(F)c(F)c2)c1`, for which the cytotoxicity at 10 µM was -5.23%. The same measure for `CN(C)CCN(Cc1ccc(Cl)cc1)C(=O)c1cc[nH]n1`: 5.65%. Consider `Cc1nnsc1C(=O)NCc1nn(C2CCCC2)c2c1CCCC2`, for which the cytotoxicity at 10 µM was -0.543%. The same measure for `c1cc2c(cc1-c1noc3c1CN(C1CCSCC1)CC3)OCO2`: 5.51%; for `C=C(C)COc1cccc(CNC(COC)c2ccnn2C)c1` (configuration not stated): -3.57%; for `COC(=O)c1ccc(N2CCN(CCN3CCOCC3)C(C)C2)cc1` (configuration not stated): -13.6%. As to `CS(=O)(=O)N1CC(c2n[nH]c3ncccc23)C1`, the cytotoxicity at 10 µM is -23.4%. `COCC(=O)N1CCCC1c1nccnc1Nc1nc(C)cs1` (configuration not stated): the cytotoxicity at 10 µM was -3.36%. Regarding `Cc1nc(C)n(CC2CCCN2Cc2nc(-c3ccccn3)no2)n1` (configuration not stated), the cytotoxicity at 10 µM is -9.48%. With `COCC1CCCN(C(=O)c2ccccc2NCc2cccnc2)C1` (configuration not stated) the figure was 8.47%. With `Cc1nnc(CN(C)CCCOc2cccc(Cl)c2)o1` the figure was 2.51%; with `CCN(CCC(F)(F)F)C(=O)Nc1cccc(N2CCOCC2)c1`, -8.02%; with `Cc1cccc(C(=O)N2CCCC(Cc3cncc4ccccc34)C2)n1` (configuration not stated), -19%. Turning to `CCOCCN1C[C@H](C(=O)Nc2cccnc2)[C@@H]2CCO[C@@H]2C1`, the cytotoxicity at 10 µM was -101%. With `CCn1cc(CCC(=O)NCc2csc(C3CC3)n2)c(C)n1` the figure was -8.78%. The same measure for `c1cncc(-c2nnn3c2COCC(CNC2CCOCC2)C3)c1` (configuration not stated): -77%. With `COCCN(C(=O)c1cnccn1)c1nc2c(s1)CCc1c-2cnn1C`, the cytotoxicity at 10 µM was -24.3%. In the case of `CS(=O)(=O)NC1CCN(C(=O)COCc2ccccc2)CC1`, the cytotoxicity at 10 µM was -8.61%. On to `O=C([C@H]1C[C@H]2CN(c3ncc(F)cn3)C[C@@H]1O2)N1CCOCC1`, for which the cytotoxicity at 10 µM is -109%.

For the molecule `CN(C)c1cccc(C2CCN(C3COCC3O)CC2)n1` (configuration not stated), the cytotoxicity at 10 µM was -13.9%. With `COc1cccn(CC(=O)N2CCCC3(CCOCC3)C2)c1=O` the figure was 8.78%; with `Cc1ccccc1N1CCN(CCS(=O)(=O)c2ccc(Br)cc2)CC1`, 18.7%; with `Cc1nc(NC(=O)CCOCC(F)(F)F)ccc1Br`, 6.27%. As to `COc1ccc(NC(C)=O)cc1OCc1cccnc1`, the cytotoxicity at 10 µM was -23.5%.

For `Cc1ncc(C(=O)N2CCOC(C(=O)N3CCCCCC3)C2)c(C)n1` (configuration not stated), the cytotoxicity at 10 µM came out at 3.67%. Consider `CC1C(=O)NCCN1CCOc1ccc(C#N)cc1` (configuration not stated), for which the cytotoxicity at 10 µM came to 2.29%. The same measure for `Cc1n[nH]c(C)c1NC(=O)CN1CCn2c(nnc2C(C)C)C1`: -1.03%; for `Cc1noc(C)c1CN1CCC(N(C)Cc2nnc(C3CC3)n2C)C1` (configuration not stated): -4.03%; for `CC(c1ccc2c(c1)OCO2)n1cc2nc(N(C)C)[nH]cc-2c1=O` (configuration not stated): -2.72%. Take `COc1cc(N2CC3(CCN(S(C)(=O)=O)C3)C2)ncn1`: the cytotoxicity at 10 µM was found to be 9.43%. Consider `O=C(NC1CC1)[C@@]12CCO[C@@H]1CCN(Cc1ccc3c(c1)OCO3)C2`, for which the cytotoxicity at 10 µM is -2.87%. The same measure for `FC1(F)CCN(Cc2ccccn2)CC12CCN(c1cccnc1)C2` (configuration not stated): 25.5%; for `CC(C)(C)c1nnc2n1C(C(=O)N1CCCC1)CC2` (configuration not stated): 1.61%; for `COc1ccc(Cl)cc1NCC(=O)N(Cc1ccncc1)C1CC1`: 13.7%. Consider `Cn1ncc2c1CCCC2NCc1cccc(C(F)(F)F)c1` (configuration not stated), for which the cytotoxicity at 10 µM is -8.25%. With `COCCNC(=O)[C@@]12CCO[C@@H]1CCN(Cc1ccc(OC)cc1)C2` the figure was -77.8%.

Turning to `Cc1ccc(OCc2cccc(C(=O)N(C)CCC#N)c2)cn1`, the cytotoxicity at 10 µM was -3.3%.

Take `CS(=O)(=O)NCCCNc1ccc(C(F)(F)F)cc1C#N`: the cytotoxicity at 10 µM was -2.18%.

For `Cc1c(C2SCC(=O)Nc3c2c(O)nn3C(C)C)cnn1C` (configuration not stated), the cytotoxicity at 10 µM stood at 2.39%. The same measure for `CCN1CCOC(CNCc2ccc(OC)c(F)c2)C1` (configuration not stated): 1.79%; for `COCC1CN(Cc2c(C)noc2C)Cc2ccnn2C1` (configuration not stated): -89.3%; for `COC(=O)c1ccc(C(=O)NCc2ccco2)nc1`: -3.73%. As for `O=C(Nc1ccc(CCN2CCC(O)CC2)cc1)Nc1cccnc1`, the cytotoxicity at 10 µM is -7.15%. As to `CC(=O)c1sc2nc3c(c(C(F)(F)F)c2c1N)CN(C(C)=O)CC3`, the cytotoxicity at 10 µM was -26%. With `c1cnnc(N2CCCC(NCc3cccc4c3OCCO4)C2)c1` (configuration not stated) the figure was -7.99%; with `CN(C)C(=O)Cn1c(C2CC2)c(CN2CCC(O)CC2)c2cccnc21`, -4.9%; with `c1ccc(-c2nnc3sc(CCN4CCCCCC4)nn23)cc1`, 1.11%. Take `COCCN1CCN(Cc2cccc(C(N)=O)c2)CC1C` (configuration not stated): the cytotoxicity at 10 µM worked out at 0.794%.

On to `Cc1ccc(NC2CCN(C(=O)CCc3ccsc3)CC2)nn1`, for which the cytotoxicity at 10 µM turned out to be 4.3%.

For `Cc1ccc(CN2CCCC3(CCCN3S(C)(=O)=O)C2)s1` (configuration not stated), the cytotoxicity at 10 µM was -97.9%. With `Cc1cnn(C2CCCN(C(=O)COc3ccc(C(N)=O)cc3)C2)c1` (configuration not stated) the figure was -0.0295%; with `Cc1cnc(N2C[C@@H]3CN(C4CCOC4)CCC[C@]3(C(=O)O)C2)nc1` (some centres not stated), -111%; with `CCOC(=O)[C@]12CCCN(Cc3nccs3)C[C@H]1CN(C(C)=O)C2`, -2.99%. Take `CC(C)CN1CCN(C(=O)NCc2cccnc2-n2cccn2)CC1`: the cytotoxicity at 10 µM came to 7.29%. For `COCCN(Cc1ccccc1)C(=O)c1csc(-c2nnc[nH]2)n1`, the cytotoxicity at 10 µM was found to be 4.9%. Regarding `Nc1nc2c(c(NC(Cn3cccn3)c3ccccc3)n1)CCNCC2` (configuration not stated), the cytotoxicity at 10 µM was -12.3%. With `Cn1cc(-c2ccc(C3CCCCN3Cc3cccnc3)cn2)cn1` (configuration not stated) the figure was 11.6%; with `O=C(NCC1(O)CCOCC1)c1ccn(-c2ccccc2F)n1`, -0.636%; with `COc1ccccc1CC(=O)NC1CCCc2cn[nH]c21` (configuration not stated), 17.1%. As to `CCc1c(C)nc2n(c1=O)CC(C(=O)Nc1nc3c(s1)CCCC3)CS2` (configuration not stated), the cytotoxicity at 10 µM turned out to be 2.17%. Regarding `Cc1ccc(CC(=O)N(CC2CN(C)CCO2)c2nccs2)cn1` (configuration not stated), the cytotoxicity at 10 µM was -9.89%. The same measure for `CS(=O)(=O)N1CCO[C@@H]2CN(C(=O)C3CC(F)(F)C3)C[C@@H]2C1`: 6.19%; for `CN(CCCSc1ccccc1)C(=O)Cn1ncc(N(C)C)cc1=O`: 0.0227%; for `O=C1CCCC2=Nc3nonc3NC(c3cccc(F)c3F)C12` (configuration not stated): 0.285%. With `Nc1nc(CN2CCOC(Cn3cccn3)C2)nc2ccccc12` (configuration not stated) the figure was -20.4%; with `CCc1nc(C2CCCN(C(=O)CN(C)S(C)(=O)=O)C2)no1` (configuration not stated), -3.22%; with `CC(=O)N1CCC(c2cnc(NC3CCOCC3)cn2)CC1`, -3.73%. With `O=C(c1ccncc1F)N1CCc2ncnc(-c3ccncc3)c2CC1` the figure was 2.75%; with `c1ccc(N2CCCC3(CCN(Cc4ccsc4)C3)C2)nc1` (configuration not stated), -14%; with `COCc1cc(N(C)Cc2cc(C(C)(C)C)n[nH]2)ncn1`, -1.15%. On to `c1ccc(COC2CCN(c3cncc(-n4cccn4)n3)CC2)cc1`, for which the cytotoxicity at 10 µM is -9.18%. Turning to `CN1CCC(c2cccc(CCC(=O)NCC(N)=O)n2)CC1`, the cytotoxicity at 10 µM is -20.1%. With `Cc1cc(=O)[nH]c(-c2cccc(CN3CCCN4CCCC4C3)c2)n1` (configuration not stated) the figure was 1.46%. Regarding `COCC(C)NC(=O)CSc1ccc(F)c(Cl)c1` (configuration not stated), the cytotoxicity at 10 µM is -48%. In the case of `CSc1ncn(-c2nc(NC3CC3)nc(N(C)C)n2)n1`, the cytotoxicity at 10 µM is -6.75%. Consider `Cc1ccc2oc(=O)n(CC(=O)N3CCC4(CC3)CN(C)C(=O)O4)c2c1`, for which the cytotoxicity at 10 µM is -13.8%.

On to `OC(COCc1ccccc1)CSc1nnc2ccccn12` (configuration not stated), for which the cytotoxicity at 10 µM is 2.95%. Take `CC(C)c1cc(NCC(O)c2ccc(F)cc2)n2nccc2n1` (configuration not stated): the cytotoxicity at 10 µM amounted to 0.255%.

Turning to `O=C(Nc1nc(-c2ccccc2)ns1)N1CCC(CO)CC1`, the cytotoxicity at 10 µM was determined as 9.11%. The same measure for `CN(C)C1CCCN(C(=O)NCCC(=O)N2CCCCCC2)C1` (configuration not stated): -6.45%. The same measure for `Cc1nc2cc(=O)[nH]n2c(C)c1CC(=O)NC(C)C`: 11.3%.

In the case of `COCC(=O)N1CCCC1c1cc(Nc2nnc(C)s2)nc(C)n1` (configuration not stated), the cytotoxicity at 10 µM was -6.15%.

Turning to `COC(=O)C(C)(C)C(C)(C)NC(=O)Nc1nnc(-c2ccccn2)s1`, the cytotoxicity at 10 µM was found to be 9.15%. The same measure for `Cn1ccnc1SCC(=O)NCCC1CCCO1` (configuration not stated): -2.49%.
